Assay results from ChEMBL document CHEMBL4017487, “Design and Synthesis of γ- and δ-Lactam M1 Positive Allosteric Modulators (PAMs): Convulsion and Cholinergic Toxicity of an M1-Selective PAM with Weak Agonist Activity” (J Med Chem, 2017).

Key:
[1] = Ratio of AUC in iv or po dosed mouse brain to plasma; type: ADME, organism-based; conditions: read-out: Ratio AUC
Method in brief: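 Brain/plasma ratio computed from AUC of total drug in brain and total drug in plasma.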

[2] = biological target: T1, Muscarinic acetylcholine receptor M2 (Homo sapiens, UniProt P08172); experiment: Positive allosteric modulation of human muscarinic acetylcholine receptor M2 expressed in CHO cells assessed as increase in acetylcholine-induced cAMP accumulation up to 10 uM after 2 hrs by cAMP-Glo assay; type: cell-based
T1 sequence (P08172 whole entry): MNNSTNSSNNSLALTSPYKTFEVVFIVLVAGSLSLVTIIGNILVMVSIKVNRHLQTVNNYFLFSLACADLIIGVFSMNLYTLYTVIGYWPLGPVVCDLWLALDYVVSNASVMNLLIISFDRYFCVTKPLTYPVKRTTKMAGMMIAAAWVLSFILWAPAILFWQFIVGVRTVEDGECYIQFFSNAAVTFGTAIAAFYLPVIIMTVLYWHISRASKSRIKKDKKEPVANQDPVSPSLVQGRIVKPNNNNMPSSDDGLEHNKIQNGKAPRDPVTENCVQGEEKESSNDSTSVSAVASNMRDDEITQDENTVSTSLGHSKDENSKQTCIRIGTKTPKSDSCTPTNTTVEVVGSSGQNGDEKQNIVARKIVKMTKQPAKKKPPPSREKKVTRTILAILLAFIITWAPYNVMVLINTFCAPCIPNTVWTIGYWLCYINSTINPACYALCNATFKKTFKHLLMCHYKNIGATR
Method in brief: (§1)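 Recombinant functional human M2–M5 assays, each run in agonist and PAM modes at concentrations up to 10 μM.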

[3] = biological target: Muscarinic acetylcholine receptor M3 (Homo sapiens, UniProt P20309); experiment: Positive allosteric modulation of human muscarinic acetylcholine receptor M3 expressed in CHO cells assessed as increase in acetylcholine-induced calcium mobilization up to 10 uM preincubated for 10 mins followed by acetylcholine addition by Fluo-8-AM dye based FLIPR assay; type: cell-based; method in brief: as §1
Muscarinic acetylcholine receptor M3, sequence (P20309 whole entry): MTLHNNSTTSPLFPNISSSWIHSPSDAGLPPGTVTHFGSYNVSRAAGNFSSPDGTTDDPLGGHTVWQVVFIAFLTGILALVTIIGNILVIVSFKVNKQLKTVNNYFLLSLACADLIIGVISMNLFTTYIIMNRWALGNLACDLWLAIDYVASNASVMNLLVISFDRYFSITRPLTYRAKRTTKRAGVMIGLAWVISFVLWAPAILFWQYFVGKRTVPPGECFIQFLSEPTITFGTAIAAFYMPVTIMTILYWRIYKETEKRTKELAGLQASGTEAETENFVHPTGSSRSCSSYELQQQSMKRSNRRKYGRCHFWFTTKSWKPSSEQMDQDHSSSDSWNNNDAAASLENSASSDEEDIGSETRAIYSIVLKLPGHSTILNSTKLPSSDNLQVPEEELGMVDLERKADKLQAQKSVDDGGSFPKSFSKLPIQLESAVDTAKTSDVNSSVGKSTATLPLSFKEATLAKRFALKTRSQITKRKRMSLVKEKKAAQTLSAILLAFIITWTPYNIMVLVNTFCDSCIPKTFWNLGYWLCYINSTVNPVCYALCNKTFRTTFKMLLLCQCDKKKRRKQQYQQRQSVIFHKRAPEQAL

[4] = Positive allosteric modulation of muscarinic acetylcholine receptor M1 in Hartley guinea pig ileum longitudinal muscle myenteric plexus assessed as increase in acetylcholine-induced tissue contraction after 10 mins in presence of donepezil; conditions: Cavia porcellus
[5] = biological target: T2, Muscarinic acetylcholine receptor M1 (Homo sapiens, UniProt P11229); experiment: Ratio of positive allosteric modulation of human muscarinic acetylcholine receptor M1 expressed in CHO cells assessed as increase in acetylcholine-induced calcium mobilization by measuring functional co-operativity with acetylcholine to Kb human muscarinic acetylcholine receptor M1 expressed in CHO cells assessed as increase in calcium mobilization; type: ADME, cell-based
T2 sequence (P11229 whole entry): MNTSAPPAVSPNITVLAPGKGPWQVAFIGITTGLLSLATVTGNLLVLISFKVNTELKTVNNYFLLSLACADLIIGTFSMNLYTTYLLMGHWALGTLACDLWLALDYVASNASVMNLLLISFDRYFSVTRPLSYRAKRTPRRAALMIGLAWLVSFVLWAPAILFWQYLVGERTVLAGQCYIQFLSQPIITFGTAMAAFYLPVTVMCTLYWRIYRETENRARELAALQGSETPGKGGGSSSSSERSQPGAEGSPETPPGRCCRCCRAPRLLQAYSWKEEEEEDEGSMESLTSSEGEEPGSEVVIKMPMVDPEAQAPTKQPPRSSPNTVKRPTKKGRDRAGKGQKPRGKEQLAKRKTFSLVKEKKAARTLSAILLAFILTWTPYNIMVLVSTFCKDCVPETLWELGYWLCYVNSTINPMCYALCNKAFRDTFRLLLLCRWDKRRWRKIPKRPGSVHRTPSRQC

[6] = test system: Brain; experiment: Unbound brain concentration in scopolamine-induced memory impairment Wistar rat model at 0.32 mg/kg, sc measured after 1.25 hrs by LC-MS/MS analysis; type: ADME, organism-based; conditions: in vivo
[7] = test system: Rattus norvegicus; experiment: Toxicity in rat assessed as convulsions at 45 mg/kg, po administered as single dose after 1 to 6 hrs; type: organism-based; conditions: in vivo
[8] = test system: Rattus norvegicus; experiment: Toxicity in rat assessed as unbound brain concentration at 45 mg/kg, po administered as single dose; type: organism-based; conditions: in vivo
[9] = test system: Rattus norvegicus; experiment: Toxicity in rat assessed as unbound plasma concentration required for convulsions at 45 mg/kg, po administered as single dose after 1 to 6 hrs; type: organism-based; conditions: in vivo
[10] = test system: Canis familiaris; experiment: Cholinergic toxicity in dog assessed as circling behaviour at 5 mg/kg, po administered as single dose using spray dried dispersion formulation after 4.3 hrs; type: organism-based, Canis lupus familiaris; conditions: in vivo
Method in brief: (§2)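 Dog single oral dose escalation: 1/sex at 5 mg/kg for each formulation; 1 female at 15 mg/kg. Spray-dried dispersion: 23% drug loading with 0.5% methylcellulose and 100 mM citrate buffer. Clinical signs timed in approximate hours postdose; unbound plasma Cmax.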

[11] = test system: Canis familiaris; experiment: Toxicity in dog assessed as convulsion at 15 mg/kg, po administered as single dose using spray dried dispersion formulation after 1.2 hrs; type: organism-based, Canis lupus familiaris; conditions: in vivo; method in brief: as §2
[12] = test system: Mus musculus; experiment: In vivo agonist activity at muscarinic acetylcholine receptor M1 in C57BL/6 mouse assessed as unbound brain concentration required to show 2 fold increase in IP1 accumulation in striatum at 1 to 10 mg/kg, sc measured after 2 hrs; type: organism-based
Method in brief: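 Cb,u giving a 2-fold rise in striatal IP1 in C57BL/6 mice, estimated by interpolation of individual-mouse IP1 versus free brain exposure data.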

[13] = test system: Rattus norvegicus; experiment: Toxicity in rat assessed as unbound Cmax in plasma required to show convulsions at 45 mg/kg, po administered as single dose; type: organism-based; conditions: in vivo
[14] = test system: Rattus norvegicus; experiment: Toxicity in rat assessed as unbound Cmax in brain required to show convulsions at 45 mg/kg, po administered as single dose; type: organism-based; conditions: in vivo

In the case of `Cc1cc2c(cc1Cc1ccc(-c3cocn3)cc1)C(=O)N([C@H]1CCOC[C@@H]1O)C2`, the Kp [1] is reported as 0.1, the Activity [2] is reported as “Not Active” and the Activity [3] is reported as “Not Active”. The EC50 [4] was 46 nM, the Ratio [5] was 70 and the “Drug uptake(free)” value [6] was 3.4 nM. For the same molecule, the Activity [7] was “Toxic”, the Drug uptake(free) [8] was 460 to 760 nM and the Cp(f) [9] was 2310 nM. For the same molecule, the Activity [10] was “Toxic”, the Activity [11] was “Toxic” and the “Drug uptake(free)” value [12] was 22 nM. It also gave a fCmax [13] of 2310 nM and a fCmax [14] of 440 nM.
